# Experimental data taken from paper PMC4281931 (Anticancer research, 2013).
# Target: PARP-1 (poly ADP-ribose polymerase) (Homo sapiens, UniProt P09874)
# Test: PARP-1 chemiluminescent assay kit
# Assay type: biochemical
# Details: read-out: % (inhibition at 21.35 μM)
# Method in brief: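 Human PARP-1 activity was measured with a chemiluminescent kit, run per the maker's protocol. PARP-1 incorporates biotinylated NAD into biotinyl-poly(ADP-ribose) on immobilized histone substrate. The biotinylated substrate was incubated with the test compound at several concentrations in assay buffer containing PARP-1 enzyme. The read-out was chemiluminescence.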
# PARP-1 (poly ADP-ribose polymerase), sequence (P09874 2-1014): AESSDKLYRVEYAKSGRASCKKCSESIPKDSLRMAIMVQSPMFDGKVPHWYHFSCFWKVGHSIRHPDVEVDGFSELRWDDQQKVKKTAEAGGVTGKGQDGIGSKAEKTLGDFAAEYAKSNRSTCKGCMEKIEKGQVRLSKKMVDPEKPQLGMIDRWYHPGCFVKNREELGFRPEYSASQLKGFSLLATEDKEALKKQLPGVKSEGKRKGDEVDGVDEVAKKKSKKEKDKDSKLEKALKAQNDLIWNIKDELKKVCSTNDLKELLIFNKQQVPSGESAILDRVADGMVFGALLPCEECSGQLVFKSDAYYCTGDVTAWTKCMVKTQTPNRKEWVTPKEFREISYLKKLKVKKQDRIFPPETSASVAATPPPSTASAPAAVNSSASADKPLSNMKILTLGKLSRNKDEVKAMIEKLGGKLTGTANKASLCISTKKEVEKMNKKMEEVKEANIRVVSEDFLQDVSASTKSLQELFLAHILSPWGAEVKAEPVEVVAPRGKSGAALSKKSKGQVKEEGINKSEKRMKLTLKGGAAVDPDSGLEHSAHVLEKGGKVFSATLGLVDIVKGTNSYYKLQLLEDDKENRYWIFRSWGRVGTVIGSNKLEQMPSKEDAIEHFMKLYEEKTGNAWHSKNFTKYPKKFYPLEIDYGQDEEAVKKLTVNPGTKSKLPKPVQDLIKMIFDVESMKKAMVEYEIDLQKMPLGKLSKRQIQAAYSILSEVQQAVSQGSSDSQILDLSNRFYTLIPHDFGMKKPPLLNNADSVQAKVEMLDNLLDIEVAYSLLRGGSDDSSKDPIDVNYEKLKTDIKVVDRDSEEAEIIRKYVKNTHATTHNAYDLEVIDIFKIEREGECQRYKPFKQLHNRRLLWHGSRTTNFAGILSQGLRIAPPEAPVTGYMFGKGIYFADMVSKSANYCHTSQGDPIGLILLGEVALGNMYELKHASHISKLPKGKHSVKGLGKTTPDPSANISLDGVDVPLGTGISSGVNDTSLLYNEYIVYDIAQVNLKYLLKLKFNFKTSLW
smiles,measurement,value
O=C1C[C@@H](c2ccccc2)Oc2c(Cc3ccccc3O)c(O)c(Cc3ccccc3O)c(O)c21 [dichamanetin],inhibition at 21.35 µM,96.2%
